Screens deposited in PubChem by Sanford-Burnham Center for Chemical Genomics.
Only some compounds are listed: those with a hit (about 3.3% of all), similar ones and a draw of the others.
SENP7 inh = inhibitors of human SENP7 protease; Q9BQF6; recombinant SENP7, Z-RLRGG-aminoluciferin luminescence, 40 min; inhibition, % at 5 µM; 330,000 tested, 1.5% active; AID 434973;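 active = inhibition above about 50% at the single test dose, limit read from the data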;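 also: plate controls were DMSO with enzyme for no effect and no enzyme buffer wells for full effect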
SENP1 inh = SENP1 (human) catalytic domain inhibition; recombinant SENP1 catalytic domain, CyPet-SUMO1-YPet FRET cleavage; Q9P0U3; inhibition, % at 10 µM; 360,000 tested, 0.21% active;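 active = inhibition at least 30% at 10 µM, raw YFP signal under a set limit, fluorescence ratio 0.5 to 1.5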;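 also: 0% = enzyme with DMSO and 100% = no enzyme wells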
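System: Recombinant human SENP1 catalytic domain, His6-tagged | Incubation: Enzyme reaction for 50 min at room temperature, dark | Medium: Tris pH 8 with BME, BSA, NP40 and catalase | Also added: 25 nM SUMO1 FRET substrate | Compound: 10 µM single point, 0.5% DMSO | Measured by: FRET fluorescence in CFP and YFP emission channels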
SENP6 inh = blocks the human protease SENP6 | Q9GZR1 | Recombinant SENP6 catalytic domain, aminoluciferin luminescence | inhibition, % at 10 µM | 330,000 tested, 1.8% active | AID 2599;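 active = inhibition above about 50% at the single tested dose, limit read from the data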;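 also: plate controls were DMSO wells with enzyme for no effect and DMSO wells lacking enzyme for full effect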
CendR NRP1 mod = modulators of CendR peptide binding to human neuropilin-1. 360,000 tested, 0.85% active. O14786. inhibition, % at 25 µM. FAM-RPARPAR peptide binding to NRP-1, fluorescence polarization;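 active = inhibition or corrected inhibition above about 18%, plus a signal ratio from 0.5 to 1.5, limit read from the data, passing the limit was not always enough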
SENP8 block-1 = inhibitors of human SENP8 protease | Q96LD8 | purified SENP8, Z-RLRGG-aminoluciferin cleavage, luminescence | inhibition, % at 10 µM | 330,000 tested, 1.2% active | AID 2540; in the data active = inhibition above about 50%
SENP8 block-2 = inhibitors of human SENP8 protease. Q96LD8. recombinant SENP8, Nedd8 substrate fluorescence. inhibition, % at 20 µM. 360,000 tested, 0.64% active. AID 602440; in the data active = inhibition mostly above about 40%, no sharp cut-off; inactive = mostly below about 27%
SENP1 conf = confirmation of human SENP1 SUMO protease inhibitors; shares compounds with SENP1 inh; recombinant SENP1, CyPet-SUMO1-YPet FRET cleavage; inhibition, % at 10 µM; 520 tested, 34% active; AID 651678; in the data active = inhibition mostly above about 35%, no sharp cut-off; inactive = mostly below about 32%;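 also: 0% = enzyme with DMSO and 100% = no enzyme control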
SENP1 kin conf = confirmation of human SENP1 SUMO protease inhibitors, kinetic. shares compounds with SENP1 inh. recombinant SENP1, CyPet-SUMO1-YPet FRET kinetic cleavage. inhibition, % at 10 µM. 520 tested, 26% active. AID 651690; in the data active = inhibition mostly above about 32%, no sharp cut-off; inactive = mostly below about 29%;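 also: 0% = DMSO with enzyme and 100% = no enzyme substrate only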
An asterisk follows results filed as active; · = no result shown.

SMILES	SENP7 inh	SENP1 inh	SENP6 inh	CendR NRP1 mod	SENP8 block-1	SENP8 block-2	SENP1 conf	SENP1 kin conf
Cn1nccc1-c1ccc(C(=O)NCc2ccc(Cl)cc2)c2occc12	·	-1	·	22	·	0	·	·
Clc1cc2c(nn1)Nc1ccccc1S2	0	31*	-24	-7	-2	-5	15	12
COc1ccc(-c2ccccc2C2=CC(=O)CC(C)(C)C2=O)cc1	·	33*	·	-11	·	34	-2	1
Cc1ccc(CN2C(=O)CSCC2(C)C(=O)NCc2ccccc2)cc1 (configuration not stated)	·	3	·	3	·	27	·	·
Cc1ccc(-c2nc3ncccn3c2Nc2ccc3c(c2)OCCO3)o1	1	53*	4	-3	-4	13	19	14
COc1ccc2nc(C)cc(Nc3ccc(C(=O)O)cc3)c2c1	-14	-1	-50	6	-1	-103	·	·
COc1ccc(S(=O)(=O)NC(C)C(=O)Nc2ccc3c(c2)OCCO3)cc1OC (configuration not stated)	0	0	0	-3	0	10	·	·
O=C1/C(=C/c2ccc(O)cc2)CCc2ccc([N+](=O)[O-])cc21	-2	-6	-28	-1	-31	21	·	·
CCNC(=O)C1(C)CCN(Cc2csc(-c3ccccc3)n2)C1 (configuration not stated)	·	2	·	8	·	6	·	·
COc1ccc(-c2nc3ccc([N+](=O)[O-])cc3[nH]2)cc1	·	0	·	-9	·	13	·	·
Cc1c(/C=N/Nc2ccc([N+](=O)[O-])cn2)c2ccccc2n1Cc1ccccc1	5	63*	0	-15	2	22	7	9
CC(C)C[C@H]1CN(CCCC[C@H]2CNC(=O)C(=O)N2CC2CCCCC2)C(=O)C(=O)N1CCc1ccc(O)cc1	·	1	·	2	·	4	·	·
COc1ccc2cc(C3=CC(=O)CC(C)(C)C3=O)ccc2c1	·	32*	·	-16	·	28	-1	5
O=C1/C(=C/c2ccc(S(=O)(=O)O)cc2S(=O)(=O)O)CCc2ccccc21	·	-2	·	-15	·	3	·	·
COc1ccc(-c2ccc3c(c2)S(=O)(=O)c2cccc(C(=O)NCCOc4ccccc4Cl)c2C3=O)cc1OC	-11	29*	-5	-45	-6	12	14	16
CCSc1ncc(Cl)c(C(=O)Nc2sc3c(c2C(=O)NCc2cccnc2)CCCC3)n1	1	41*	-16	-81	1	16	62*	44*
O=C(NCCSCc1ccccc1)c1ccc(C2SCC(=O)N2Cc2ccccc2)cc1 (configuration not stated)	3	63*	-5	-44	4	5	45*	50*
